# Published values gathered from unrelated publications.
# Each line is one published result; the experiments were not run side by side.
# Sample: plasma
Compound,species,route,dose,setting,bioavailability
CS(=O)(=O)Nc1ccc(-c2ccnc(Nc3ccc(-n4ccnn4)cc3)n2)cc1,Sprague-Dawley rat,oral,2 mg/kg,,5%
Cl.Cl.O=C(CCN1CCCCC1)c1ccc(-c2ccc(C(=O)CCN3CCCCC3)cc2)cc1,Sprague-Dawley rat,oral,100 mg/kg,,24.2%
Cc1ncc(C)n2nc(/C=C/c3nc(N4CCCC4)cc(N4CCOCC4)n3)nc12,male Sprague-Dawley rat,oral,0.3 mg/kg,,33%
C#Cc1ccc2c(c1)C(c1ccccn1)=NCc1c(-c3cnco3)ncn1-2,male Sprague-Dawley rat,intraperitoneal,10 mg/kg,,69%
N=c1c2c(-c3ccccc3)c(-c3ccccc3)n(Cc3ccccc3)c2ncn1[C@H]1CC[C@H](O)CC1,male Sprague-Dawley rat,oral,2 mg/kg,single dose,> 80%
Cc1cnc(N2CC3(CCOCC3)C2)c(C(=O)Nc2ccc(C(=O)N3CCc4cc(C(=O)Nc5c(C)cccc5F)sc4-c4ccccc43)cc2)c1,rat,inhaled,2.7 mg/kg,single dose,< 3%
O=C([O-])C(=O)[O-].[NH-][C@@H]1CCCC[C@H]1[NH-].[Pt+4] (relative stereo),rat,intravenous,5 mg/kg,,100%
[2H]C([2H])(c1cc(F)c(F)cc1F)n1c(=O)n(Cc2ncn(C)n2)c(=O)[nH]/c1=N\c1cc2cn(C)nc2cc1Cl,male Sprague-Dawley rat,oral,25 mg/kg,,117%
CCC[C@@](N)(CO)CCc1ccc(OCCCCCC(C)C)cc1,rat,oral,30 mg/kg,,35%
O=C(Nc1cccnn1)N1CCN([C@@H]2CCOc3cc(C(F)(F)F)ccc32)CC1,male Sprague-Dawley rat,oral,0.3 mg/kg,,41%
CN(C)C(=O)Oc1cc(OC(=O)N(C)C)cc(-c2cc3ccc(O)cc3o2)c1,male rat,oral,5 mg/kg,,3.01%
Cn1cnc(Cn2c(=O)[nH]/c(=N\c3cc4cn(C)nc4cc3Cl)n(Cc3cc(F)c(F)cc3F)c2=O)n1,male Sprague-Dawley rat,oral,25 mg/kg,,129%
COc1ncccc1-c1cnn2ccc(N3CCN(C(=O)OC(C)C)CC3)nc12,rat,oral,10 mg/kg,,50%
